Scp1 inh: Scp-1 phosphatase inhibitors, primary screen, biochemical, colorimetric, uHTS | Carboxy-terminal domain RNA polymerase II polypeptide A small phosphatase 1 (Homo … | Recombinant Scp1, phosphopeptide, malachite green phosphate absorbance | inhibition, % at 20 µM | 340,000 tested, 0.88% active | AID 493091, 2011;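 active means inhibition above about 50% at 20 µM, limit read from the data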;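 further: plate controls were DMSO wells with enzyme for no effect and wells lacking enzyme for full effect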
Target sequence (Q9GZU7 76-261 limits assumed): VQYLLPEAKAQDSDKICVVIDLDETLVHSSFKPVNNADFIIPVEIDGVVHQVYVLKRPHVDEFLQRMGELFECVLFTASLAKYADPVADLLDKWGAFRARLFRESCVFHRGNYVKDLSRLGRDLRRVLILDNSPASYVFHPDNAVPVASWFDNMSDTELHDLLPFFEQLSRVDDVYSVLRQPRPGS
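Test system: SCP-1 phosphatase catalytic domain, residues 76-261 | Compound dosing: One concentration, 20 µM, with 1.0% DMSO | Schedule: 45 min room-temperature reaction, 5 min colour, 30 min stabiliser | Detection: Absorbance at 630 nm | Read-out basis: % inhibition of SCP-1 phosphate liberation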
PP5 inh: PP5 phosphatase inhibitors, primary screen, biochemical, fluorescence; 320,000 tested, 0.18% active; purified PP5c, OMFP substrate fluorescence; Serine/threonine-protein phosphatase 5 (Homo sapiens), P53041; AID 1987, 2009; inhibition, % at 6.7 µM;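 active means inhibition above the campaign's mean inhibition across all tested compounds plus 3 SD, cut at about 9.5% in these data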;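 further: 0% = DMSO only and 100% = 100 µM cantharidin control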
PP1 inh: PP1-alpha phosphatase inhibitors, primary screen, counter-screen for PP5 inhibitor project, biochemical, fluorescence, OMFP substrate, single point. Serine/threonine-protein phosphatase PP1-alpha catalytic subunit (Homo sapiens), P62136. purified PP1alpha. inhibition, % at 6.7 µM. 320,000 tested, 0.9% active. AID 2235, 2010;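 active means inhibition above the mean inhibition of all tested compounds plus 3 SD, computed separately for each screening campaign, cut at about 15% in these data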
Target sequence (P62136 whole entry, looked up): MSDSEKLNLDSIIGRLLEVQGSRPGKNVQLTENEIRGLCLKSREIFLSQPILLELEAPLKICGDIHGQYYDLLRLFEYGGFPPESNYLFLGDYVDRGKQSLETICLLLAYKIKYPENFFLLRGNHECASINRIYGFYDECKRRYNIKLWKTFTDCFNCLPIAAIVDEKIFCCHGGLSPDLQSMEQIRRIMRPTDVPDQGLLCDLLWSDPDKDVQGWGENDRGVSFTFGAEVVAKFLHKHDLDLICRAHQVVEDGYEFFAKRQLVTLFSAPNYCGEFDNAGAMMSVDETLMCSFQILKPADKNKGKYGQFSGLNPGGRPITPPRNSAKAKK
LMPTP block: LMPTP phosphatase inhibitors, primary screen, biochemical, fluorescence intensity, uHTS | Low molecular weight phosphotyrosine protein phosphatase (Homo sapiens), P24666 | recombinant LMPTP-A, OMFP fluorogenic substrate | inhibition, % at 20 µM | 360,000 tested, 0.22% active | AID 651560, 2012;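 active means compounds that cut the enzyme signal by at least half of the control window in the single-dose screen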;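 further: plate controls were DMSO wells with enzyme plus substrate for no effect and substrate without enzyme for full effect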
Target sequence (P24666 whole entry, looked up): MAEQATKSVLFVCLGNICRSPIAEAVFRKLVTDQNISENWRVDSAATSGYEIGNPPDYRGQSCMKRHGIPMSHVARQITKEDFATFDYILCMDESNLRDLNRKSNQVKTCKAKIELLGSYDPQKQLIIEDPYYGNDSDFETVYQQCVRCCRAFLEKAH
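Test system: LMPTP-A phosphatase enzyme; input: 0.625 nM LMPTP-A final; reagent: OMFP substrate, 400 µM final; compound dosing: 20 µM single dose, 3% DMSO; incubation: 50 min dark incubation at room temperature; measured by: endpoint fluorescence intensity from OMFP dephosphorylation; measure: % inhibition relative to no-enzyme and uninhibited control wells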
STEP block: STEP phosphatase inhibitors, primary screen, biochemical, fluorescence intensity, uHTS; recombinant STEP, OMFP fluorogenic substrate; inhibition, % at 20 µM; 360,000 tested, 0.25% active;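 active means inhibition at 20 µM, scaled per plate between control wells, above about 37%, limit read from the data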;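 further: 0% = DMSO with enzyme and substrate and 100% = substrate only without enzyme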
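Also added – OMFP at 25 µM · Test system – STEP tyrosine phosphatase · Technique – FITC-channel fluorescence of OMFP product · Schedule – 20 min at room temperature, dark · Evaluation – control-normalized % inhibition with plate pattern correction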
Scp1 confirm: Scp-1 phosphatase inhibitors, retest, confirmation, biochemical, colorimetric, single concentration | inhibition, % at 20 µM | shares compounds with Scp1 inh | recombinant SCP-1 catalytic domain, phosphate release, malachite green absorbance | 2,500 tested, 61% active | AID 540281, 2011;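 further: plate controls were DMSO with enzyme for no effect and buffer wells lacking enzyme for full effect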
MG interference: colorimetric readout interference by compounds, confirmation, artefact control for Scp-1 inhibitor project, biochemical, single concentration. apparent inhibition (interference), % at 20 µM. shares compounds with Scp1 inh. AID 540313, 2011. Colorimetric interference counterscreen, malachite green absorbance 630 nm. 2,500 tested, under 10 active;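 further: compounds added after enzyme reaction finished so only phosphate colour detection is probed; plate controls were DMSO wells with completed Scp-1 reaction for no effect and substrate wells lacking enzyme for full effect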
Scp1 DSF: Scp-1 binding by thermal shift, confirmation, orthogonal assay for Scp-1 inhibitor project, biophysical, differential scanning fluorimetry; shares compounds with Scp1 inh; 1,500 tested, 25% active; AID 540329, 2011; thermal shift relative to vanadate control, % at 40 µM; Recombinant SCP1, Sypro Orange thermal shift Tm;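 active means substances whose mean melting-temperature shift, as a percentage of the reference inhibitor's shift, reaches about 5.3%, limit read from the data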;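 further: 0% = Tm of DMSO wells and 100% = Tm with sodium orthovanadate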
* marks the source's active call; other numbers are inactive results; . = no result shown. An excerpt weighted towards active compounds, which were near 1.9% of everything screened.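 How the source made its calls, unless noted: active means inhibition of at least 30% at 20 µM; inactive means the rest.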

SMILES | Scp1 inh | PP5 inh | PP1 inh | LMPTP block | STEP block | Scp1 confirm | MG interference | Scp1 DSF
CN=C1NN=C(c2cc(C)n(-c3ccc(Cl)cc3)c2C)CS1 | -3 | 2 | 9 | 0 | 6 | . | . | .
COc1cccc(NC(=O)COC(=O)c2ccc(S(=O)(=O)NCc3ccco3)cc2)c1 | 60* | 1 | 2 | 1 | 3 | 70* | -7 | 3
O=C(NCCc1ccccc1)C1CC(=O)N(c2ccc3c(c2)OCCO3)C1 (stereo not drawn) | -1 | 0 | -3 | -1 | 1 | -17 | -12 | .
CC1=CC(C)C2COC(c3ccc[n+](C)c3)C1C2C (stereo not drawn) | 95* | 0 | 0 | -1 | 0 | -3 | -10 | .
C=C(C)C(=O)Nc1cccc(C2=NOC3(C2)C[C@@H](C(N)=O)N(C(=O)CC(c2ccccc2)c2ccccc2)C3)c1 (stereo partly drawn) | 62* | 2 | 4 | 1 | 1 | 57* | -16 | -31
Cc1ncc([N+](=O)[O-])n1CCOC(=O)c1cc(Cl)cc(Cl)c1N | 62* | 1 | 1 | 6 | 3 | 68* | -11 | 12*
COc1ccc(C(C)=O)c2c(O)cccc12 | 1 | 2 | 3 | 1 | 0 | . | . | .
NC(=O)c1cc(S(=O)(=O)NCc2ccc(Br)cc2)cs1 | -6 | -2 | -3 | -1 | -1 | -13 | -16 | .
COc1ccccc1OCc1nnc(SCC(=O)NCc2ccco2)n1Cc1ccco1 | 95* | 0 | 0 | 3 | 8 | 88* | 3 | 2
O=[N+]([O-])c1ccc(-c2nnc(S)n2-c2ccccc2)cc1 | . | 2 | -1 | . | . | . | . | .
O=C(COc1ccccc1)Nc1nnc(-c2ccc(F)cc2)o1 | 0 | 1 | 11 | 0 | 2 | . | . | .
CCn1c(C)[n+](Cc2ccccc2)c2ccc(C(=O)OC)cc21 | 102* | 3 | 1 | 1 | -3 | 53* | -6 | -4
Cc1ccc(S(=O)(=O)NC(=O)c2ccc(-c3ccc(C)c4ccccc34)o2)cc1 | 61* | 4 | 12 | 0 | 4 | 77* | -4 | 2
CC1=NNC(=O)C1CCC(=O)N/N=C/c1ccccc1 (stereo not drawn) | -13 | 0 | -5 | 0 | 1 | . | . | .
Cn1ccsc1=NC(=O)c1ccc(=O)[nH]c1 | 94* | 2 | 0 | 0 | -1 | -19 | -16 | .
O=C1c2ccccc2C(=O)N1Nc1ccc([N+](=O)[O-])cc1[N+](=O)[O-] | 52* | 3 | -1 | 9 | 18 | 46* | -4 | -15
COc1ccc(/C=N/NC(=O)c2ccc(O)cc2O)cc1CSc1ccccn1 | 57* | -1 | -1 | 5 | -3 | 64* | 2 | 5
COc1ccc2nc(COC(=O)c3cccc([N+](=O)[O-])c3)c(C(C)=O)[n+]([O-])c2c1 | -7 | 0 | -1 | 1 | 0 | . | . | .
O=C(O)C1CCCCC1C(=O)Nc1cccc(Br)c1 (stereo not drawn) | 84* | 1 | 2 | 61* | 98* | 63* | -14 | -25
COc1ccc2cc(C(=O)NCc3ccco3)c(=Nc3ccc(C(=O)O)cc3)oc2c1 | 63* | 1 | 1 | 0 | 5 | 34* | -20 | -3
CCCCCC(=O)Nc1cccc(C2=NOC3(C2)C[C@H](C(N)=O)N(C(=O)c2ccccc2C(=O)c2ccccc2)C3)c1 (stereo partly drawn) | -1 | 3 | 2 | 0 | 3 | . | . | .
N#Cc1ccccc1OCC(=O)OCCCOC(=O)COc1ccccc1C#N | 96* | 6 | 2 | 1 | 0 | -12 | -16 | .
CCCc1cc(=O)n2[nH]c(C)c(-c3ccccc3)c2n1 | 0 | -2 | 0 | -1 | 2 | . | . | .
O=C(NNC(=O)c1cccs1)c1ccc(Cl)c(S(=O)(=O)N2CCCC2)c1 | -1 | . | . | -1 | -2 | . | . | .
Nc1ccccc1C#Cc1ccc2[nH]ccc2c1 | -2 | -1 | 0 | 2 | -2 | . | . | .
SMILES | Scp1 inh | PP5 inh | PP1 inh | LMPTP block | STEP block | Scp1 confirm | MG interference | Scp1 DSF
NC(=S)NN=C1CCCCC12CCCC2 | -8 | . | . | -1 | -1 | . | . | .
CC(C)c1ccc(S(=O)(=O)N2CCN(C(C)C(=O)N3CCCC3)CC2)cc1 (stereo not drawn) | -2 | 0 | -6 | -2 | -2 | . | . | .
Cc1ccccc1N(C(=O)c1csnn1)C(C(=O)NC1CCCCC1)c1ccncc1 (stereo not drawn) | 8 | 0 | -2 | -1 | -4 | . | . | .
C=CCn1c(Cc2cccs2)nnc1SCC(=O)NCc1ccco1 | 53* | 1 | 6 | 6 | -1 | 47* | -23 | 2
CS(=O)(=O)Nc1ccccc1C(=O)NCCSc1ccc(Cl)cc1 | 0 | . | . | 0 | 0 | . | . | .
CC(=O)c1ccc(S(=O)(=O)N2Cc3ccccc3CC2C(=O)O)cc1 (stereo not drawn) | 82* | 1 | 1 | 0 | 8 | 64* | -16 | -1
O=C(Nc1cccnc1Cl)c1noc2c1CCc1ccccc1-2 | -5 | 1 | 1 | -1 | -1 | . | . | .
CC1(c2ccc(Cl)cc2)NC(=O)N(CC(=O)Nc2ccc(F)cc2)C1=O (stereo not drawn) | -7 | 1 | 0 | 1 | -3 | . | . | .
O=C(OCc1nnc(-c2ccccc2)o1)c1ccc(S(=O)(=O)NCc2ccco2)cc1 | 53* | 1 | -3 | 2 | -1 | 68* | -11 | 5
Nc1ccc(S(=O)(=O)NCC(=O)OC2CCOC2=O)cc1[N+](=O)[O-] (stereo not drawn) | 55* | -2 | -1 | 0 | 3 | 19 | -16 | .
CSc1ccc(S(=O)(=O)NCC(=O)OC2CCOC2=O)cc1[N+](=O)[O-] (stereo not drawn) | 3 | -1 | -7 | 1 | 2 | . | . | .
CC(C)(C)Cc1nnc(NC(=O)Cc2cccs2)s1 | 58* | 1 | -4 | 21 | 8 | 63* | -21 | 7.2*
CCN1C(=O)[C@H]2[C@H]3CN=C(SCC4CC4)N3[C@@](Cc3ccccc3)(C(=O)OC)[C@H]2C1=O | 82* | . | . | 2 | -3 | 96* | -6 | -12
